The source of these data is PMC2212267 (The Journal of Experimental Medicine, 1998).

In test [1] the test system is MBP-responsive T cell lines. As to the kind of experiment: Proliferation responses of MBP-responsive T cell lines. It is filed as cell-based. Particulars: unpublished data (Rabinowitz, J.D.).
For test [2], the target named is T1, I-A^u (Mus musculus, UniProt P06344+P14438).
T1 sequence (P14438 1-227): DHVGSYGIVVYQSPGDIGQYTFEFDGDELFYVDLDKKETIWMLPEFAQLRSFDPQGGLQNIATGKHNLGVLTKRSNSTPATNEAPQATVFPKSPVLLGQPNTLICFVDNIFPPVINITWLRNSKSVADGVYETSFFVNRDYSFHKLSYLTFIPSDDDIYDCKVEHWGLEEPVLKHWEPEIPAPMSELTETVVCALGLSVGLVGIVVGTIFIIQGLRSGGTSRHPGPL
T1 sequence (P06344 28-263): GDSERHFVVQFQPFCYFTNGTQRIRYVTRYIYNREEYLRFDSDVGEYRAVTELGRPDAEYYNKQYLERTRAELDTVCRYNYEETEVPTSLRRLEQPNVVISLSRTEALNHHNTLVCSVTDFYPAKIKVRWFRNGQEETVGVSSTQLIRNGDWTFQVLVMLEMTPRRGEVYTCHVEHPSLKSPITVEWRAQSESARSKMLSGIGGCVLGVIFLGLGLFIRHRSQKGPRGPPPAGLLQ
Briefly: Peptide dissociation kinetics from purified MHC protein. It is filed as binding. Particulars: fluorescein-labeled peptide, pH 5.3, 37°C, HPSEC; Fig. 4 b.

For test [3], the target named is T1, I-A^u. As to the kind of experiment: FACS binding of biotinylated MBP peptides to live L cell transfectants. The conditions noted are these: wild-type I-A^u; among 4A, 4E, 4Y; Fig. 1 a. Put shortly: (§1)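 Live L cell transfectants (wild-type or β9-mutant I-A, 5 × 10^5 cells) washed, then incubated 4 h at 37°C, 7% CO2 with 200 μM biotinylated MBP analogue in RPMI 1640/1% BSA. Washed twice, then streptavidin–Quantum red/PE for 20 min on ice. MHC level read with FITC anti-Aβk,u mAb 10-2.16; propidium iodide viability stain. Net binding is mean fluorescence minus nontransfected L cells plus peptide, divided by FITC signal, then normalized to 4A peptide on wild-type transfectant.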

Test [4] addresses I-A^k (Mus musculus, UniProt P01910+P06343). The description is as above. The conditions noted are these: β9 mutant I-A^k H9V; among 4A, 4E, 4Y; Fig. 1 a. In short, it runs like this: as §1
For test [5], the target named is I-A^k class II MHC protein, wild type, on L cell transfectants (mouse). Briefly: flow cytometry on cells.
Test [6] concerns the target I-A^u class II MHC protein, purified (mouse). As to the kind of experiment: peptide dissociation kinetics followed by HPSEC with fluorescence detection.

Where no end group is shown, it is not given here. 5,6‑carboxyfluorescein = 5,6-carboxyfluorescein

Sequence of I-A^k (P01910 24-256): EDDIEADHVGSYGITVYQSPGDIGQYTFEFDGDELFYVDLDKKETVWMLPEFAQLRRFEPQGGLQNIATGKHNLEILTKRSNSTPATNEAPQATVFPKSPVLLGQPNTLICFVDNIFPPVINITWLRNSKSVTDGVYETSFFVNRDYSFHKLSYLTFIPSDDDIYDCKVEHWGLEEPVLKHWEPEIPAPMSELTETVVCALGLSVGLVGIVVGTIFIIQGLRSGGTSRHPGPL
Sequence of I-A^k (P06343 28-263): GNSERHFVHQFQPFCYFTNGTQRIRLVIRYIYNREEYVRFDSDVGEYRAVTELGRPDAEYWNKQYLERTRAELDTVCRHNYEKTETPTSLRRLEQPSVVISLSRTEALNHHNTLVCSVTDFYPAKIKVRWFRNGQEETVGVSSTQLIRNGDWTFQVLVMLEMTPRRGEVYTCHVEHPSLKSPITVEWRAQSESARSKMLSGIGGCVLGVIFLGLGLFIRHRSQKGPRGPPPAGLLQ

In the case of ISQAVAASQYRPSQRSKY [ova-MBP K4Y], the “proliferation responses of a series of MBP-responsive T cell lines” value in test [1] is “abrogated proliferation responses”.

Consider ISQAVAASQKRPSQRSKY [ova-MBP], for which the “slower dissociation from I-A^u than wild-type MBP Ac1-12” value in test [2] is approximately 80 fold. In addition, in test [1], the “proliferation responses of a series of MBP-responsive T cell lines” value is reported as “abrogated proliferation responses”.

Consider “4Y: MBP peptide with residue 4 lysine replaced with tyrosine (Ac-ASQYRPSQRHGSK-biotin)”, for which the “peptide preference of I-A^u in FACS binding” value in test [3] is listed as “prefers”. In test [4], the “peptide preference of I-A^k H9V in FACS binding” value was “prefers”.

In test [5], Ac-ASQERPSQRHGSK-biotin [biotinylated MBP Ac1-13 K4E (rat MBP sequence)] returned a fold improvement of binding over MBP Ac1-11 4A of 2 fold and a fold improvement of binding over wild-type MBP of more than 20 fold.

For {5,6‑carboxyfluorescein}-ISQAVAASQYRPSQRSKY [ova-MBP K4Y, fluorescein-labelled], in test [6], the dissociation half-time (t 1/2) was more than 200 h and the fold increase in stability of binding over wild-type MBP was more than 1000 fold.

{5,6‑carboxyfluorescein}-ISQAVAASQKRPSQRSKY [ova-MBP (NH2-terminally extended MBP peptide), fluorescein-labelled] returned a fold slower dissociation than wild-type MBP Ac1-12 in test [6] of 80 fold.
